Drawing on PubChem BioAssay AID588422 (The Scripps Research Institute Molecular Screening Center, 2011), this text covers IC50 for one compound.

The source made the active and inactive calls.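 The calls were made as follows: active = IC50 at or below 1 µM; inactive = the rest.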

The target of this experiment is Protein-arginine deiminase type-4 (Homo sapiens) (UniProt Q9UM07). Briefly: recombinant human PAD4 inhibitors – biochemical, BAEE substrate, citrulline absorbance, 0-60 µM range, late-stage follow-up (AID 588422). Particulars: recombinant PAD4, BAEE citrulline colorimetric absorbance. A digest of the protocol: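 System: recombinant PAD4 / Quantity: PAD4 enzyme at 0.2 µM / Also added: BAEE substrate at 10 mM / Compound dosing: 7-point dilution series, 0 to 60 µM final / Schedule: Enzyme–compound preincubation 15 min at 37 °C, then 15 min BAEE reaction / Detection: citrulline colour reaction, A540 / Replication: duplicate measurements per concentration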
Chain of Protein-arginine deiminase type-4 (Homo sapiens) (Q9UM07 whole entry, looked up): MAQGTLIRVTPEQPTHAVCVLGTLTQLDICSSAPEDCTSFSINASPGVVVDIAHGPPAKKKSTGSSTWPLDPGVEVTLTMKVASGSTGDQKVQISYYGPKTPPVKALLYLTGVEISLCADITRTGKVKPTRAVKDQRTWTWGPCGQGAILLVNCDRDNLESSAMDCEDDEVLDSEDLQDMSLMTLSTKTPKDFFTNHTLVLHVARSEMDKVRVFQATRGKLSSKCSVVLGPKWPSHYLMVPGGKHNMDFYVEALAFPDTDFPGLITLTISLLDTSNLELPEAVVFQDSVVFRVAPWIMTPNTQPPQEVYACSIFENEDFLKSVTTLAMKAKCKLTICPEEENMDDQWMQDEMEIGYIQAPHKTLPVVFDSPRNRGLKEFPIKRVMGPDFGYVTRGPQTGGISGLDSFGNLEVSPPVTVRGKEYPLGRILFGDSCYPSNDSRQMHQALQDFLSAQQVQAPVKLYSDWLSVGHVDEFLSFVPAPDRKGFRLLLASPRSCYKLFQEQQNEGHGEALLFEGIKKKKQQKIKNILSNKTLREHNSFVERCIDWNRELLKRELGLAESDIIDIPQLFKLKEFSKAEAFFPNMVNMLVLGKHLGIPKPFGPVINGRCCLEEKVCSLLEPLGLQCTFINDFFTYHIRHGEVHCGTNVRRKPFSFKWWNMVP

With `COC(=O)c1cccc(-c2ccc3c(n2)C(=O)C(Br)=CC3=O)n1`, the IC50 entry is “inactive”.
